Measurements from ChEMBL document CHEMBL1131239, “Orally active benzamide antipsychotic agents with affinity for dopamine D2, serotonin 5-HT1A, and adrenergic alpha1 receptors” (J Med Chem, 1998).
pKi: −log10 of the molar value.

Columns and labels:
[1] = target: T1, 5-hydroxytryptamine receptor 1A (Rattus norvegicus, UniProt P19327); test: Compound was evaluated for its binding affinity against 5-hydroxytryptamine 1A receptor from rat cerebral cortex; format: tissue-based
T1 sequence (P19327 whole entry): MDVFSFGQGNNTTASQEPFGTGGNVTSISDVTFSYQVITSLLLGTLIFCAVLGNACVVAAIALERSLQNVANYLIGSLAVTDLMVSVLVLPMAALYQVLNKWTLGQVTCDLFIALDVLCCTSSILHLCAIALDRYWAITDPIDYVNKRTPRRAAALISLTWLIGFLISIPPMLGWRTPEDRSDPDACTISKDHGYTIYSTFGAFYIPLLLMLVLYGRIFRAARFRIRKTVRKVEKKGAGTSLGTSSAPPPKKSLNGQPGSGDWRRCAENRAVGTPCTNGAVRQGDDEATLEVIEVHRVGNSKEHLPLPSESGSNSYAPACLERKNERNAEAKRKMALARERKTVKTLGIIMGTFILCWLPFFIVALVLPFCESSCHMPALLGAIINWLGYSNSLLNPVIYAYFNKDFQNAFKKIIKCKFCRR

[2] = target: T2, Adrenergic receptor alpha-1 (Rattus norvegicus, UniProt P15823+P23944+P43140); test: Binding affinity against Alpha-1 adrenergic receptor from rat cerebral cortex; format: tissue-based
T2 sequence (P15823 whole entry): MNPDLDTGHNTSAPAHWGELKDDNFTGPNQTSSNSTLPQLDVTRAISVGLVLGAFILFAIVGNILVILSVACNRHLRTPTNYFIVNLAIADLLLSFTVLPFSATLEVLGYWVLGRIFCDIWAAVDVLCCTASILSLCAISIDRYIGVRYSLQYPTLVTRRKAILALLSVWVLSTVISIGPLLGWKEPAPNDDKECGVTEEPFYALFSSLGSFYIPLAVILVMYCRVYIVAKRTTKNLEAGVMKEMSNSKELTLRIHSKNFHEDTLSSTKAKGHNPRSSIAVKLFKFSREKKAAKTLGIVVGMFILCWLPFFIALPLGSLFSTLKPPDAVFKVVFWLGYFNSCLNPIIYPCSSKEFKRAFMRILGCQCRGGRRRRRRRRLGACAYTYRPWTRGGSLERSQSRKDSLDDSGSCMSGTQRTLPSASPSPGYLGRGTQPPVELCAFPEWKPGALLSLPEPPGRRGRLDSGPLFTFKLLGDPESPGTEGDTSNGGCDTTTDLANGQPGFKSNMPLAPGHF
T2 sequence (P23944 whole entry): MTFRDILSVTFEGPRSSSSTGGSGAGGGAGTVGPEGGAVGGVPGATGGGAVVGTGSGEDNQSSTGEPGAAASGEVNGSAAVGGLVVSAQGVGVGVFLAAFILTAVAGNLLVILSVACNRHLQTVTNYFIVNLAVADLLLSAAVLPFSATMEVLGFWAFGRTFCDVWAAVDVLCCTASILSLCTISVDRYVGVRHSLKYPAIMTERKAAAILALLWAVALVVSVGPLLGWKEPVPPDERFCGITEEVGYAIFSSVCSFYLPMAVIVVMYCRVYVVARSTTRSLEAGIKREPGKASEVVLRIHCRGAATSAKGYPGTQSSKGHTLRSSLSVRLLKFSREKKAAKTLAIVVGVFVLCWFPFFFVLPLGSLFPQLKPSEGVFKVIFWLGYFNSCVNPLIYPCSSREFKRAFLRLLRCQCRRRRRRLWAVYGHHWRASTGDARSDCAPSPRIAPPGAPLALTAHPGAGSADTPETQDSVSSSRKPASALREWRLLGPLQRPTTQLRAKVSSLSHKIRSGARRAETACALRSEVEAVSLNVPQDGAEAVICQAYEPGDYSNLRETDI
T2 sequence (P43140 whole entry): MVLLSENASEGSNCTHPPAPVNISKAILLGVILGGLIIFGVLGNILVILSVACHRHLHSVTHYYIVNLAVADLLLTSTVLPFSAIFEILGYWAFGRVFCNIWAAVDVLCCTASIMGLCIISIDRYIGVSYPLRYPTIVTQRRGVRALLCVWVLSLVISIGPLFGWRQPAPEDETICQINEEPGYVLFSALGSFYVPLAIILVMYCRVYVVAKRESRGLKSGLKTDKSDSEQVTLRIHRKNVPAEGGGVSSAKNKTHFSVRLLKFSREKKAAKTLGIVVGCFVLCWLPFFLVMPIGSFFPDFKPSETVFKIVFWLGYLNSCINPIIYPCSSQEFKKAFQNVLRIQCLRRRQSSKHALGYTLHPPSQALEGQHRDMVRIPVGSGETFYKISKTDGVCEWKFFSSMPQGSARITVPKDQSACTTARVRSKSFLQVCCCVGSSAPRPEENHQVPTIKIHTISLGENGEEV

Rattus norvegicus [3] = test: compound was tested for antipsychotic activity by conditioned avoidance response(CAR) assay in rats with a pretreatment period of 30 min upon intra peritoneal administration at a concentration of 1 mg/kg.; format: functional
In short: (§1)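 Trained rats (N = 4) were run in 1-h sessions on two consecutive days, with the experimenter blind to drug and dose. Fed rats had food and water until placed in the test chambers. Fasted rats had no food overnight before the experiment.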

Rattus norvegicus [4] = test: compound was tested for antipsychotic activity by conditioned avoidance response(CAR) assay in rats with a pretreatment period of 30 min upon intra peritoneal administration at a concentration of 5 mg/kg.; format: functional
In short: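 Rat conditioned avoidance test modified from Martin et al. Trained rats (N = 4) were run in 1-h sessions on two consecutive days. Fed animals had food and water until placed in the test chambers. Dosing was ip with 30 min pretreatment, and activity was expressed as percent inhibition at the stated dose.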

Rattus norvegicus [5] = test: compound was tested for antipsychotic activity by conditioned avoidance response(CAR) assay in rats with a pretreatment period of 60 min upon peroral administration at a concentration of 20 mg/kg.; format: functional; conditions: route oral; in short: as §1
Rattus norvegicus [6] = test: Percent catalepsy in male Spargue-Dawley rat at pretreatment time 60 mins and administered ip at dose 50 mg/kg; format: functional; conditions: route intraperitoneal
In short: (§2)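 Catalepsy in rats, groups of five per drug treatment, scored blind to drug and dose. Each session included a saline or vehicle negative control and a haloperidol 2 mg/kg positive control. Deaths during the experiment were recorded in the catalepsy column as number dead out of five.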

Rattus norvegicus [7] = test: compound was tested for antipsychotic activity by conditioned avoidance response(CAR) assay in rats with a pretreatment period of 240 min upon peroral administration; format: functional; conditions: po; in short: as §1
Rattus norvegicus [8] = test: compound was tested for antipsychotic activity by conditioned avoidance response(CAR) assay in rats with a pretreatment period of 30 min upon intra peritoneal administration.; format: functional; in short: as §1
Rattus norvegicus [9] = test: compound was tested for antipsychotic activity by conditioned avoidance response(CAR) assay in rats with a pretreatment period of 60 min upon peroral administration; format: functional; conditions: po; in short: as §1
Rattus norvegicus [10] = test: Percent catalepsy in male Spargue-Dawley rat at pretreatment time 60 mins and when administered ip at dose 50 mg/kg (1/5L denotes that one rat out of five died during the course of experiment); format: functional; conditions: route intraperitoneal
In short: (§3)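 Catalepsy scored in groups of five rats per drug treatment, with the experimenter blind to drug and dose, in a quiet room. Each session included two control groups: saline (or vehicle) as negative control and haloperidol 2 mg/kg as positive control. Deaths during the experiment were recorded as lethality (e.g., 3/5L) in place of percent catalepsy.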

Rattus norvegicus [11] = test: compound was tested for antipsychotic activity by conditioned avoidance response(CAR) assay in rats with a pretreatment period of 120 min upon peroral administration; format: functional; conditions: po; in short: as §1
Rattus norvegicus [12] = test: compound was tested for antipsychotic activity by conditioned avoidance response(CAR) assay in rats with a pretreatment period of 30 min upon intra peritoneal administration; format: functional; in short: as §1
Rattus norvegicus [13] = test: compound was tested for antipsychotic activity by conditioned avoidance response(CAR) assay in rats with a pretreatment period of 30 min upon peroral administration; format: functional; conditions: po; in short: as §1
Rattus norvegicus [14] = test: Percent catalepsy in male Spargue-Dawley rat at pretreatment time 240 mins and when administered ip at dose 100 mg/kg (3/5L denotes that three rats out of five died during the course of experiment); format: functional; conditions: route intraperitoneal; in short: as §3
Rattus norvegicus [15] = test: Percent catalepsy in male Spargue-Dawley rat at pretreatment time 240 mins and when administered ip at dose 50 mg/kg; format: functional; conditions: route intraperitoneal; in short: as §2
Rattus norvegicus [16] = test: Percent catalepsy in male Spargue-Dawley rat at pretreatment time 240 mins and when administered po at dose 250 mg/kg; format: functional; in short: as §2
Rattus norvegicus [17] = test: Percent catalepsy in male Spargue-Dawley rat at pretreatment time 60 mins and when administered ip at dose 50 mg/kg; format: functional; conditions: route intraperitoneal; in short: as §2
Rattus norvegicus [18] = test: Percent catalepsy in male Spargue-Dawley rat at pretreatment time 60 mins and when administered po at dose 250 mg/kg; format: functional; in short: as §2
Rattus norvegicus [19] = test: compound was tested for antipsychotic activity by conditioned avoidance response(CAR) assay in rats with a pretreatment period of 60 min upon peroral administration. Values in brackets indicates 95% confidence limits for ED50; format: functional; conditions: po
In short: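 Rats trained in conditioned avoidance were run in a 1-h session on two consecutive days (N = 4). The read-out was reduction of the conditioned response to a disagreeable stimulus. Oral dosing was 60 min before testing. Fed rats had food and water until placed in the test chambers; fasted rats had no food overnight before the experiment.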

Rattus norvegicus [20] = test: compound was tested for antipsychotic activity by conditioned avoidance response(CAR) assay in rats with a pretreatment period of 60 min upon peroral administration.; format: functional; conditions: po; in short: as §1
Rattus norvegicus [21] = test: Percent catalepsy in male Spargue-Dawley rat at pretreatment time 240 mins and administered ip at dose 50 mg/kg; format: functional; conditions: route intraperitoneal; in short: as §2
Rattus norvegicus [22] = test: compound was tested for antipsychotic activity by conditioned avoidance response(CAR) assay in rats and pretreatment period of 60 min upon peroral administration; format: functional; conditions: po; in short: as §1

With `CC(=O)N(C)C(=O)c1cccc(CN2CCN(c3ccccc3OC(C)C)CC2)c1` as the compound, how does the pKi [1] read?
The pKi was 8.48.

And the Ki [2]?
The Ki was 388 nM.

And the inhibition in vivo at 1 mg/kg (Rattus norvegicus [3])?
Its inhibition in vivo at 1 mg/kg is -9.6%.

What about the inhibition in vivo at 5 mg/kg (Rattus norvegicus [4]) of the same compound?
The inhibition in vivo at 5 mg/kg was -94.5%.

What about the inhibition in vivo at 20 mg/kg (Rattus norvegicus [5]) of the same compound?
Its inhibition in vivo at 20 mg/kg is -1.6%.

`COc1ccccc1N1CCN(Cc2cccc(C(=O)N3CCCCCC3)c2)CC1` was tested. Which pKi [1] did it give?
The pKi was 9.34.

And the Ki [2]?
Its Ki is 4.7 nM.

What about the inhibition in vivo at 5 mg/kg (Rattus norvegicus [4]) of the same compound?
The inhibition in vivo at 5 mg/kg was -94.6%.

And the Catalepsy (Rattus norvegicus [6])?
Its Catalepsy is 70%.

Which results are given for `CC(C)Oc1ccccc1C1CCN(Cc2cccc(C(=O)N3CCCCC3)c2)CC1`?
Ki [2]: 2.2 nM; ED50 (Rattus norvegicus [7]): 7.93 mg/kg; ED50 (Rattus norvegicus [8]): 0.75 mg/kg; ED50 (Rattus norvegicus [9]): 7.69 mg/kg; Catalepsy (Rattus norvegicus [10]): 26.3%

What does the source list for `CC(C)Oc1ccccc1N1CCN(Cc2cccc(C(=O)N3CCCCCC3)c2)CC1`?
pKi [1]: 9.22; Ki [2]: 2.1 nM; ED50 (Rattus norvegicus [11]): 15.4 mg/kg; ED50 (Rattus norvegicus [12]): 0.85 mg/kg; ED50 (Rattus norvegicus [13]): 3.32 mg/kg; ED50 (Rattus norvegicus [9]): 11.9 mg/kg; Catalepsy (Rattus norvegicus [14]): 0%; Catalepsy (Rattus norvegicus [15]): 24.1%; Catalepsy (Rattus norvegicus [16]): 15.5%; Catalepsy (Rattus norvegicus [17]): 27.8%; Catalepsy (Rattus norvegicus [18]): 32.5%

`O=C(CCCN1CCC(O)(c2ccc(Cl)cc2)CC1)c1ccc(F)cc1` [HALOPERIDOL] was tested. Which ED50 (Rattus norvegicus [19]) did it give?
The ED50 was 0.31 mg/kg.

With `CC(C)Oc1ccccc1N1CCN(Cc2cccc(C(=O)N3CCCCC3)c2)CC1` [MAZAPERTINE] as the compound, how does the ED50 (Rattus norvegicus [11]) read?
The ED50 was 26 mg/kg.

And the ED50 (Rattus norvegicus [13])?
The ED50 was 14.5 mg/kg.

What about the ED50 (Rattus norvegicus [9]) of the same compound?
Its ED50 is 3.35 mg/kg.

And the ED50 (Rattus norvegicus [20])?
The ED50 was 11 mg/kg.

And the Catalepsy (Rattus norvegicus [21])?
Its Catalepsy is 47.8%.

And the Catalepsy (Rattus norvegicus [6])?
Its Catalepsy is 32.4%.

Which ED50 (Rattus norvegicus [22]) does the source give for `CC(C)Oc1ccccc1N1CCN(Cc2ccc(CN3CCCCC3=O)n2C)CC1` [RWJ-25730] here?
The ED50 was 34.7 mg/kg.
